{
  "source": "paper PMC9664485",
  "about": "(European journal of medicinal chemistry, 2022)",
  "key": {"[1]": {"target": "T1, recombinant human Wip1 (1–420) (Homo sapiens, UniProt O15297)", "T1 sequence (O15297 1-420)": "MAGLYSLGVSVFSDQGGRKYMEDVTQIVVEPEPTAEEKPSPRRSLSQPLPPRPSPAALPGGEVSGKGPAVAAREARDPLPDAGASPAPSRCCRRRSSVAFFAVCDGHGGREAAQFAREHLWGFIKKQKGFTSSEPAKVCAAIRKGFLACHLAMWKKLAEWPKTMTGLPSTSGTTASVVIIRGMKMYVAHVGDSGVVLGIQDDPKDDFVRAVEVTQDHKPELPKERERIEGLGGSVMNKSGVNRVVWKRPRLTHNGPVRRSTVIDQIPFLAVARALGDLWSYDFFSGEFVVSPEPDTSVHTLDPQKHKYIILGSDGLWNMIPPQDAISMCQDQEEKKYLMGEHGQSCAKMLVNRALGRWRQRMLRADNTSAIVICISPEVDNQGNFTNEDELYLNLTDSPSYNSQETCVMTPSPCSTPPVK", "assay": "Wip1 phosphatase activity inhibition assay", "format": "biochemical", "conditions": "for Hill coefficient [n]: variable slope logistic fit of Wip1 inhibition curve"}, "[2]": {"target": "T2, PPM1A (also called PP2Cα) (Homo sapiens, UniProt P35813)", "T2 sequence (P35813 1-382)": "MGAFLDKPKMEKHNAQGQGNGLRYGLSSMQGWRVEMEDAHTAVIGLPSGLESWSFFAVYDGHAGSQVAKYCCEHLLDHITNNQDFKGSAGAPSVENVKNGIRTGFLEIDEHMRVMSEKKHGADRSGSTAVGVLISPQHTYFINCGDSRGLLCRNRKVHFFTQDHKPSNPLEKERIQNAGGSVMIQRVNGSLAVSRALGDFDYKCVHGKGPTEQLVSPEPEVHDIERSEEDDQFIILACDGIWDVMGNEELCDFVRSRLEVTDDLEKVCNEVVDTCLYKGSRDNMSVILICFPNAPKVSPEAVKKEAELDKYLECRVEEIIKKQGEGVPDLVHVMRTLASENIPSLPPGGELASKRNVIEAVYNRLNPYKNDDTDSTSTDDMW", "assay": "PPM1A phosphatase specificity assay", "format": "biochemical", "conditions": "up to 100 μM; 8 nM PPM1A, 100 μM human p38α (175–185, 180pT) phosphopeptide", "method_in_brief": "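Test compound or DMSO is mixed with the phosphopeptide substrate before PPM1A is added. Buffer: 50 mM Tris·HCl pH 7.5, 0.1 mM EGTA, 1 mM DTT, 1 mM CHAPS, 0.1 mg/mL BSA, 30 mM MgCl2. Incubation runs 7 min at 30 °C. Biomol Green stops the reaction, then colour develops 20 min at room temperature. Released phosphate is read at 620 nm against a phosphate standard curve.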"}},
  "note": "Several values for one entry are separate records, joined by “and”; a condition that tells them apart may be missing. Identical values can stand only once.",
  "data": [
    {"smiles": "O=C(Nc1cccc(Cl)c1)c1cccc(C(=O)Nc2ccc(C(=O)Nc3cccc(OP(=O)(O)O)c3)cc2CC2CCCCC2)c1", "note": "[Compound 48a, 3-(4-(3-((3-chlorophenyl)carbamoyl)benzamido)-3-(cyclohexylmethyl)benzamido)phenyl dihydrogen phosphate]", "values": [
      {"measurement": "Hill coefficient [n]", "setting": "[1]", "result": "5 and 5.1 ± 0.3"},
      {"measurement": "inhibitory activity against PPM1A", "setting": "[2]", "result": "no inhibitory activity"}
    ]},
    {"smiles": "O=C(Nc1cccc(Cl)c1)c1cccc(CNc2ccc(C(=O)Nc3cccc(OP(=O)(O)O)c3)cc2CC2CCCCC2)c1", "note": "[Compound 40b, 3-(4-((3-((3-chlorophenyl)carbamoyl)benzyl)amino)-3-(cyclohexylmethyl)benzamido)phenyl dihydrogen phosphate]", "values": [
      {"measurement": "fold improvement in Wip1 inhibition", "setting": "[1]; compared with 22g", "result": 7, "unit": "fold"},
      {"measurement": "Hill coefficient [n]", "setting": "[1]", "result": "1.4 ± 0.1"},
      {"measurement": "inhibitory activity against PPM1A", "setting": "[2]", "result": "no inhibitory activity"}
    ]},
    {"smiles": "O=C(Nc1cccc(OP(=O)(O)O)c1)c1ccc(NC(=O)c2cccc(CNc3cccc(Cl)c3)c2)c(CC2CCCCC2)c1", "note": "[Compound 48b, 3-(4-(3-(((3-chlorophenyl)amino)methyl)benzamido)-3-(cyclohexylmethyl)benzamido)phenyl dihydrogen phosphate]", "values": [
      {"measurement": "Hill coefficient [n]", "setting": "[1]", "result": "2.3 ± 0.2"},
      {"measurement": "inhibitory activity against PPM1A", "setting": "[2]", "result": "no inhibitory activity"}
    ]},
    {"smiles": "COc1cccc(CNc2ccc(C(=O)Nc3cccc(OP(=O)(O)O)c3)cc2CC2CCCCC2)c1", "note": "[Compound 22e, 3-(3-(cyclohexylmethyl)-4-((3-methoxybenzyl)amino)benzamido)phenyl dihydrogen phosphate]", "values": [
      {"measurement": "Hill coefficient [n]", "setting": "[1]", "result": "1.3 ± 0.3"}
    ]},
    {"smiles": "COc1ccc(CNc2ccc(C(=O)Nc3cccc(OP(=O)(O)O)c3)cc2CC2CCCCC2)cc1", "note": "[Compound 22d, 3-(3-(cyclohexylmethyl)-4-((4-methoxybenzyl)amino)benzamido)phenyl dihydrogen phosphate]", "values": [
      {"measurement": "Hill coefficient [n]", "setting": "[1]", "result": "2.0 ± 0.2"}
    ]},
    {"smiles": "O=C(Nc1cccc(F)c1)c1cccc(CNc2ccc(C(=O)Nc3cccc(OP(=O)(O)O)c3)cc2CC2CCCCC2)c1", "note": "[Compound 40f, 3-(3-(cyclohexylmethyl)-4-((3-((3-fluorophenyl)carbamoyl)benzyl)amino)benzamido)phenyl dihydrogen phosphate]", "values": [
      {"measurement": "Hill coefficient [n]", "setting": "[1]", "result": "3.6 ± 0.2"}
    ]}
  ]
}
